Laboratory results: publication PMC3114175 (Bioorganic & medicinal chemistry, 2011)

Experiments:
TLR7 = biological target: T1, TLR7 (Homo sapiens, UniProt Q9NYK1); assay: TLR7 antagonism reporter gene assay; format: cell-based
T1 sequence (Q9NYK1 27-1049): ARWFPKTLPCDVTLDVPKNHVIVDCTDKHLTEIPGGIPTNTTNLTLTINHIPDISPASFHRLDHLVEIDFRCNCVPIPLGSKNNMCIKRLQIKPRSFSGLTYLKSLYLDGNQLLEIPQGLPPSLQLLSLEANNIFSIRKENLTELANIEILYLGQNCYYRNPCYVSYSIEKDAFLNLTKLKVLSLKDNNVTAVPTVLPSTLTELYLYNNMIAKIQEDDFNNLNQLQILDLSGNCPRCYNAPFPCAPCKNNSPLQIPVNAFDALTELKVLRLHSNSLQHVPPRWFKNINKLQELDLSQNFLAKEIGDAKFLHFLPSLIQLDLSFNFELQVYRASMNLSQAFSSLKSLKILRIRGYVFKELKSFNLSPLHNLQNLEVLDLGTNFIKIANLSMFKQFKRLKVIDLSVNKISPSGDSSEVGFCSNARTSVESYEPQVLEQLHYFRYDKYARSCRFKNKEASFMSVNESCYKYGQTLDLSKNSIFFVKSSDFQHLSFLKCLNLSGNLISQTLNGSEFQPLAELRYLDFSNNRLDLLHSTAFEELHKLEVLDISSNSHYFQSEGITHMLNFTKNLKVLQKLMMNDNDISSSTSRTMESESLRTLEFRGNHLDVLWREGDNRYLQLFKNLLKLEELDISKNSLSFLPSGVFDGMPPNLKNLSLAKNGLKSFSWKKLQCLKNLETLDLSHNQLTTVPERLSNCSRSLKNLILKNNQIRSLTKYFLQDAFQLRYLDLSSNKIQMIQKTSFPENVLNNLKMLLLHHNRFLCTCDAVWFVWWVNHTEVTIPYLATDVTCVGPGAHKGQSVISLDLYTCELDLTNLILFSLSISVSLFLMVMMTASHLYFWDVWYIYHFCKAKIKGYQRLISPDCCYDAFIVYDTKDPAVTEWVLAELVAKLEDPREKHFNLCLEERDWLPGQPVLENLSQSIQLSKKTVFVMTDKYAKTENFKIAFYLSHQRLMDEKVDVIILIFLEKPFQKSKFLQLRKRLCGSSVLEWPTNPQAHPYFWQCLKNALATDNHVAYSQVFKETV
Outline: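 HEK-Blue-7 cells (HEK293 stably expressing TLR7 plus NF-κB/AP-1-driven secreted alkaline phosphatase reporter) were kept in selection medium with zeocin and normocin and grown to confluency. They were stimulated with gardiquimod at 1 μg/mL, or 250 ng/mL for Schild analysis, with serially diluted test compound (top 250 μM) added concurrently. After overnight incubation, supernatant sAP was read with chromogen at 620 nm. Replicates were duplicate or quadruplicate.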

TLR8 = biological target: T2, TLR8 (Homo sapiens, UniProt Q9NR97); assay: TLR8 antagonism reporter gene assay; format: cell-based
T2 sequence (Q9NR97 27-1041): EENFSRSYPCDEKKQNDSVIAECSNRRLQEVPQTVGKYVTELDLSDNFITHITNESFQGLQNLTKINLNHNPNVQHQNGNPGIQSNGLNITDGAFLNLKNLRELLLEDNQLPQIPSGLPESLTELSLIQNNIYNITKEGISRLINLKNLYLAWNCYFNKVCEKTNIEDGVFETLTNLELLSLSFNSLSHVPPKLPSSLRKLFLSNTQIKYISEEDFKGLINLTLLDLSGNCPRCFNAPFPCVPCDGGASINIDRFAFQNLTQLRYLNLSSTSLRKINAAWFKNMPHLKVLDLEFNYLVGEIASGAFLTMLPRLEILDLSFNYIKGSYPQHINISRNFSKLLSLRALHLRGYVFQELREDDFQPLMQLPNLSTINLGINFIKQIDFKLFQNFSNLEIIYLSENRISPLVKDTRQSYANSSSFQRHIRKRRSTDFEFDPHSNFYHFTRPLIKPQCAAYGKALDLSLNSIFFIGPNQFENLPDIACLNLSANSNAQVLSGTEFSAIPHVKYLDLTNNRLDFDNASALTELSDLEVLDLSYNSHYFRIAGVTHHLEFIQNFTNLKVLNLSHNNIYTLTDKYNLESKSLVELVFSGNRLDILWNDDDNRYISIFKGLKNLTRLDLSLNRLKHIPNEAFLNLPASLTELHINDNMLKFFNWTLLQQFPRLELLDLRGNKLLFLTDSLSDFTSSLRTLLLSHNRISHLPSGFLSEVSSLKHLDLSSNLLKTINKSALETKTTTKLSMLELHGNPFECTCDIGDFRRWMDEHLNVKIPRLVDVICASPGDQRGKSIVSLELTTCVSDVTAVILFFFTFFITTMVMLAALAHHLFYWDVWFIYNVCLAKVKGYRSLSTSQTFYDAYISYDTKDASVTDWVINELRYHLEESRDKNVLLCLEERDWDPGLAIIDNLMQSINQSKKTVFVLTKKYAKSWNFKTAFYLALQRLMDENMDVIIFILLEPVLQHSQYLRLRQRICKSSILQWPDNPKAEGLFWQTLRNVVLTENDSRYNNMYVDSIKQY

SMILES: CCNCc1nc2c3ccccc3ncc2n1CCCO [Compound 6a, 3-(2-((ethylamino)methyl)-3H-imidazo[4,5-c]quinolin-3-yl)propan-1-ol]
- IC50 (TLR7): > 250 µM
- IC50 (TLR8): > 250 µM

SMILES: COc1ccc(Cn2c(-c3ccccc3)nc3c4ccccc4ncc32)cc1 [Compound 5b, 3-(4-methoxybenzyl)-2-phenyl-3H-imidazo[4,5-c]quinoline]
- IC50 (TLR7): > 250 µM
- IC50 (TLR8): > 250 µM

SMILES: COc1ccc(Cn2c(-c3ccccc3)nc3c4ccccc4[n+](Cc4ccc(OC)cc4)cc32)cc1 [Compound 12, 3,5-bis(4-methoxybenzyl)-2-phenyl-3H-imidazo[4,5-c]quinolin-5-ium]
- Mode of inhibition by Schild analyses (TLR7; agonist gardiquimod 1 μg/mL and 250 ng/mL): competitive

SMILES: C#CCn1c(CCCCCCCCC)nc2c3ccccc3ncc21 [Compound 7d]
- TLR7-inhibitory activity (TLR7): low micromolar TLR7-inhibitory activity

SMILES: CC(C)(O)Cn1c(-c2ccccc2)nc2c3ccccc3ncc21 [Compound 4b, 2-methyl-1-(2-phenyl-3H-imidazo[4,5-c]quinolin-3-yl)propan-2-ol]
- IC50 (TLR7): > 250 µM

SMILES: CCNCc1nc2c3ccccc3[n+]([O-])cc2n1CC(C)(C)O [Compound 10, 2-((ethylamino)methyl)-3-(2-hydroxy-2-methylpropyl)-3H-imidazo[4,5-c]quinoline 5-oxide]
- IC50 (TLR7): > 250 µM

SMILES: CCNCc1nc2c3ccccc3nc(NC(=O)c3ccccc3)c2n1CC(C)(C)O [Compound 11, N-(2-((ethylamino)methyl)-3-(2-hydroxy-2-methylpropyl)-3H-imidazo[4,5-c]quinolin-4-yl)benzamide]
- IC50 (TLR7): > 250 µM

SMILES: CC(C)(O)Cn1c(C2CCCCC2)nc2c3ccccc3ncc21 [Compound 4c]
- IC50 (TLR7): > 250 µM

SMILES: CCCCCCCCCc1nc2c3ccccc3ncc2n1C [Compound 8d]
- TLR7-inhibitory activity (TLR7): low micromolar TLR7-inhibitory activity
